For data set [1], the target named is C-C chemokine receptor type 2 (Mus musculus, UniProt P51683). Nature of the data set: Displacement of [125I]MCP1 from mouse CCR2 expressed in monocytes. Type of data set: cell-based. Background: Loss of bound radioactivity is the signal in a displacement assay; it reports binding, not function.
Data set [2] addresses T1, C-C chemokine receptor type 2 (Homo sapiens, UniProt P41597). Nature of the data set: Displacement of [125I]MCP1 from human CCR2 expressed in monocytes. Type of data set: cell-based. An outline of the steps: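 Human CCR2 binding was read as inhibition of 125I-MCP-1 binding to monocyte cells stably transfected with CCR2. The assay was run in the presence of 0.5% BSA, using membranes of these cells.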
Target sequence in this assay (P41597 whole entry): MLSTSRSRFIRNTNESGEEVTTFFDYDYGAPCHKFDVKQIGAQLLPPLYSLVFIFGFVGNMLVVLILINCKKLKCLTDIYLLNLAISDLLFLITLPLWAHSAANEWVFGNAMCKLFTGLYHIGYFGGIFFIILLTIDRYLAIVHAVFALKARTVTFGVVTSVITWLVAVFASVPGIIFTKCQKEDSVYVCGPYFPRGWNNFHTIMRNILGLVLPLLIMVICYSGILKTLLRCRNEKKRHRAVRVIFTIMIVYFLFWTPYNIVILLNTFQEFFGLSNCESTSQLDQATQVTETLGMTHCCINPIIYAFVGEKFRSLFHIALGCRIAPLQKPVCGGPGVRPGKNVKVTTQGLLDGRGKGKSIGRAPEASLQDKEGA

The target of data set [3] is T1, C-C chemokine receptor type 2. Put plainly: Displacement of [125I]MCP-1 from human CCR2 expressed in monocytes 1 uM. Type of data set: cell-based.
Target sequence in this assay (P41597 whole entry, looked up): as the sequence (P41597 whole entry) above
The target in data set [4] is Substance-P receptor (Homo sapiens) (UniProt P25103). Nature of the data set: Inhibition of NK1 receptor at 1uM.
Substance-P receptor (Homo sapiens), sequence (P25103 whole entry): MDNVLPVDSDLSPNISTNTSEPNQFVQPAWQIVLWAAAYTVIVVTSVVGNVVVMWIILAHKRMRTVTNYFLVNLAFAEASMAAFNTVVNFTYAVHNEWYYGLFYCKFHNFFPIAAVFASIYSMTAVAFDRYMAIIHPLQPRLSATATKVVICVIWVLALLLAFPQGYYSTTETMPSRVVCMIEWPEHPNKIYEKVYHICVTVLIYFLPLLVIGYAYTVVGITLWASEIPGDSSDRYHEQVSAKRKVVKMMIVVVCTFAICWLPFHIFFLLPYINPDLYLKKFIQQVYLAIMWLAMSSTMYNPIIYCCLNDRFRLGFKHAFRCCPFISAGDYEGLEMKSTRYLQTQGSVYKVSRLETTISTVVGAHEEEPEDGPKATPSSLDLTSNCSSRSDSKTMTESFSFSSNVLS
In data set [5] the target is T2, C-C chemokine receptor type 1 (Homo sapiens) (UniProt P32246).
T2 sequence (whole entry): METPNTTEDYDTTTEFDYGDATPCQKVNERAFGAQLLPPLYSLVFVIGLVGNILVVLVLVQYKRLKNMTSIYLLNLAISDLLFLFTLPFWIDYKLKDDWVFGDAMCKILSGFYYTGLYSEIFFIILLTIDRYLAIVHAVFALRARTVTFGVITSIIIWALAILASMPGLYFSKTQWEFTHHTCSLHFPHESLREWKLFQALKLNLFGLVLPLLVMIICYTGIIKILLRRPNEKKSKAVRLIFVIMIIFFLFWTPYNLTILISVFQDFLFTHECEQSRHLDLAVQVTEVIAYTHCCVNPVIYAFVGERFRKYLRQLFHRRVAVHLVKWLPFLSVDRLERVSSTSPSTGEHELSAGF
Nature of the data set: Inhibition of CCR1 at 1uM.

Data set [6] can be described thus: Tmax in Beagle dog. Particulars: in vivo. It is filed as ADME, organism-based, Canis lupus familiaris.
Data set [7] in a line: Clearance in Sprague-Dawley rat. Type of data set: ADME, organism-based. Particulars: in vivo.
Data set [8] concerns the target C-X-C chemokine receptor type 4 (Homo sapiens) (UniProt P61073). Nature of the data set: Inhibition of CXCR4 at 1uM.
A short description of data set [9]: Bioavailability in Sprague-Dawley rat. It is filed as ADME, organism-based. Particulars: in vivo.
A short description of data set [10]: Half life in Beagle dog. It is filed as ADME, organism-based, Canis lupus familiaris. Particulars: in vivo.
Data set [11] can be described thus: Cmax in Beagle dog. Particulars: in vivo. It is filed as ADME, organism-based, Canis lupus familiaris.
Data set [12] concerns the target T3, C-C chemokine receptor type 3 (Homo sapiens) (UniProt P51677).
T3 sequence (whole entry): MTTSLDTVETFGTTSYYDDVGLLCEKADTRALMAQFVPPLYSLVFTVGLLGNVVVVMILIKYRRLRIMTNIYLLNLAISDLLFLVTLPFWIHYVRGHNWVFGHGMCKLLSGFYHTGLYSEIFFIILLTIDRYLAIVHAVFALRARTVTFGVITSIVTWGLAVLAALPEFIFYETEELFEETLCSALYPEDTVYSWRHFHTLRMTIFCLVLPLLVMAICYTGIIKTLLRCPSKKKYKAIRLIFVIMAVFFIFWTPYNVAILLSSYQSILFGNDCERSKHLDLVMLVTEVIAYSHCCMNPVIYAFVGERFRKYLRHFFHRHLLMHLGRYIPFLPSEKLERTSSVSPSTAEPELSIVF
Put plainly: Inhibition of CCR3 at 1uM.

Data set [13] can be described thus: Volume of distribution in Sprague-Dawley rat. It is filed as ADME, organism-based. Particulars: in vivo, read-out: Vdss.
The nature of data set [14]: Volume of distribution in Beagle dog. The conditions noted are these: in vivo, read-out: Vdss. It is filed as ADME, organism-based, Canis lupus familiaris.
Data set [15] can be described thus: Clearance in Beagle dog. Particulars: in vivo. It is filed as ADME, organism-based, Canis lupus familiaris.
Data set [16] is described as follows: Bioavailability in Beagle dog. The conditions noted are these: in vivo. Type of data set: ADME, organism-based, Canis lupus familiaris.
A short description of data set [17]: Half life in Sprague-Dawley rat. Particulars: in vivo. Type of data set: ADME, organism-based.
Data set [18] is described as follows: Tmax in Sprague-Dawley rat. It is filed as ADME, organism-based. Particulars: in vivo.
Data set [19] can be described thus: Cmax in Sprague-Dawley rat. Type of data set: ADME, organism-based. Particulars: in vivo.
Data set [20] concerns the target T4, C-C chemokine receptor type 4 (Homo sapiens) (UniProt P51679).
T4 sequence (whole entry): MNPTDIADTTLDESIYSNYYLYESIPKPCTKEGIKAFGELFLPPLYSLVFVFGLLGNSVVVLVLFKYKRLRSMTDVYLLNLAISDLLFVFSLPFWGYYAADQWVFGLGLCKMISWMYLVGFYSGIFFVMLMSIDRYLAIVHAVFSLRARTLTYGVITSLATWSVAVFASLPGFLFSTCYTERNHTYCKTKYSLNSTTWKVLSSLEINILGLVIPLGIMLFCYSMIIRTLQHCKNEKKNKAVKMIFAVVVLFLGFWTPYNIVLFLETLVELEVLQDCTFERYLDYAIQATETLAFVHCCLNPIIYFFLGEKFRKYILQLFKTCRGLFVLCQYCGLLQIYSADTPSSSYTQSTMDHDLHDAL
Nature of the data set: Inhibition of CCR4 at 1uM.

Data set [21] deals with C-C chemokine receptor type 5 (Homo sapiens) (UniProt P51681). Nature of the data set: Inhibition of CCR5 at 1uM.
C-C chemokine receptor type 5 (Homo sapiens), sequence (P51681 whole entry, looked up): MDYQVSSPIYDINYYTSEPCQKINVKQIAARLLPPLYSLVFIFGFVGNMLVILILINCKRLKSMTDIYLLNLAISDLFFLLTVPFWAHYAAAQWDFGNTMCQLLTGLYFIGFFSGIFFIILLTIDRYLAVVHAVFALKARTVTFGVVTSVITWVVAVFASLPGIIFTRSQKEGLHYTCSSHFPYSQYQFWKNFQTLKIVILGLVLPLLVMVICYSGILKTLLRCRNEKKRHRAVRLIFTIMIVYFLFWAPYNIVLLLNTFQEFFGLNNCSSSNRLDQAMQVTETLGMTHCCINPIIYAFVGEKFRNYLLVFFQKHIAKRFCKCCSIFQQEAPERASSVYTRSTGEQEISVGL

C-C chemokine receptor type 2 (Mus musculus, UniProt P51683), sequence (P51683 whole entry): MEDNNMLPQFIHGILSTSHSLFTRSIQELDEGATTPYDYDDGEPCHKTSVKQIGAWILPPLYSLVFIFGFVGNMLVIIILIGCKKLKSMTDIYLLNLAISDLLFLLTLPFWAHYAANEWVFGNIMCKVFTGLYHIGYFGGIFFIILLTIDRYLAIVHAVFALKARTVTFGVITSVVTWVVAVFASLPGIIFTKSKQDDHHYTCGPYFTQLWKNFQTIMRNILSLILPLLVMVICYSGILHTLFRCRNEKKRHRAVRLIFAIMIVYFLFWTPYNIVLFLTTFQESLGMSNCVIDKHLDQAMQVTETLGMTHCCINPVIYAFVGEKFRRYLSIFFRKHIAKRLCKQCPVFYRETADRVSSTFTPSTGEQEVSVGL
C-X-C chemokine receptor type 4 (Homo sapiens), sequence (P61073 whole entry): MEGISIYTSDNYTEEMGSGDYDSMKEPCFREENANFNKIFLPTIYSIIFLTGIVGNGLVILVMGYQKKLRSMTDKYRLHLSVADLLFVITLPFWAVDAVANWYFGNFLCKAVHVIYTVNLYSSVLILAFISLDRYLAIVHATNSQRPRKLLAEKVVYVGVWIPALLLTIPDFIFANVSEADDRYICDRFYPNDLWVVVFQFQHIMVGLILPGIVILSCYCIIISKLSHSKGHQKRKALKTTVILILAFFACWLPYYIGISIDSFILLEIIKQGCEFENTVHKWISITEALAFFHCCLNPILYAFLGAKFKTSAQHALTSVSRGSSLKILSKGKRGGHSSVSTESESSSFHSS

Usually IC50 stands for the concentration at which inhibition is half-maximal. Turning to `C[C@H]1CN(CCC(C(=O)NCc2cc(C(F)(F)F)cc(C(F)(F)F)c2)c2csc(NC(=O)Cc3cccs3)n2)CC[C@]12C=Cc1ccccc12` (some centres not stated), the IC50 in [1] is 81 nM; in data set [2], 23 nM.

In general, inhibition refers to the percentage by which the read-out fell short of the control. A lower inhibition goes with little suppression. The molecule `Nc1nc(C(CCN2CCN(c3ccc(F)cc3)CC2)C(=O)NCc2cc(C(F)(F)F)cc(C(F)(F)F)c2)cs1` (configuration not stated) came in with an inhibition in data set [3] of 70%.

In the case of `C[C@H]1CN(CCC(C(=O)NCc2cc(C(F)(F)F)cc(C(F)(F)F)c2)c2csc(NC(=O)Cc3ccccn3)n2)CC[C@]12C=Cc1ccccc12` (some centres not stated), the results for the IC50 in data set [1] and in data set [2] were 79 nM and 13 nM, respectively.

For `COC(=O)Nc1nc([C@H](CCN2CCC(c3ccccc3)CC2)C(=O)NCc2cc(C(F)(F)F)cc(C(F)(F)F)c2)cs1`, the 50% inhibitory concentration (IC50) in data set [2] turned out to be 3.5 nM.

For the molecule `O=C(NCc1cc(C(F)(F)F)cc(C(F)(F)F)c1)[C@H](CCN1CCC(c2ccccc2)CC1)c1cscn1`, the IC50 in data set [2] came to 229 nM.

With `C[C@H]1CN(CCC(C(=O)NCc2cc(C(F)(F)F)cc(C(F)(F)F)c2)c2csc(NC(=O)Cc3ccccc3)n2)CC[C@]12C=Cc1ccccc12` (some centres not stated), the IC50 in data set [1] turned out to be 165 nM; in data set [2], 19 nM.

`Cc1ccccc1N1CCN(CCC(C(=O)NCc2cc(C(F)(F)F)cc(C(F)(F)F)c2)c2csc(N)n2)CC1` (configuration not stated) gave an IC50 in [2] of 183 nM.

With `C[C@H]1CN(CCC(C(=O)NCc2cc(C(F)(F)F)cc(C(F)(F)F)c2)c2csc(NC(=O)c3cccnc3)n2)CC[C@]12C=Cc1ccccc12` (some centres not stated), the IC50 in [1] was determined as 186 nM; in data set [2], 14 nM.

As to `CC(C(=O)Nc1nc(C(CCN2CC[C@]3(C=Cc4ccccc43)[C@@H](C)C2)C(=O)NCc2cc(C(F)(F)F)cc(C(F)(F)F)c2)cs1)c1ccccc1` (some centres not stated), the IC50 came out at 517 nM in [1] and 74 nM in [2].

`CC(=O)Nc1nc(C(CCN2CCC(c3ccc(F)cc3)CC2)C(=O)NCc2cc(C(F)(F)F)cc(C(F)(F)F)c2)cs1` (configuration not stated): the IC50 in data set [2] amounted to 1.8 nM. This lies in the single-digit nanomolar range.

Turning to `O=C(Nc1nc(C(CCN2CCC(c3ccccc3)CC2)C(=O)NCc2cc(C(F)(F)F)cc(C(F)(F)F)c2)cs1)C1CC1` (configuration not stated), in data set [2], the IC50 came to 3.9 nM.

In [2], `CNC(=O)Nc1nc([C@H](CCN2CCC3(C=Cc4ccccc43)CC2)C(=O)NCc2cc(C(F)(F)F)cc(C(F)(F)F)c2)cs1` registered an IC50 of 0.8 nM.

With `Nc1nc(C(CCN2CCCCC2)C(=O)NCc2cc(C(F)(F)F)cc(C(F)(F)F)c2)cs1` (configuration not stated), the inhibition in [3] came out at 75%.

Consider `C[C@H]1CN(CCC(C(=O)NCc2cc(C(F)(F)F)cc(C(F)(F)F)c2)c2csc(NC(=O)C3Cc4ccccc43)n2)CC[C@]12C=Cc1ccccc12` (some centres not stated), for which the IC50 in [1] was 111 nM; in [2], 36 nM.

With `CNC(=O)Nc1nc([C@H](CCN2CCC(c3ccccc3)CC2)C(=O)NCc2cc(C(F)(F)F)cc(C(F)(F)F)c2)cs1`, in [2], the IC50 amounted to 0.43 nM.

One may read the Tmax as the time at which the peak concentration occurs. In general, clearance refers to the rate of elimination divided by the concentration. What is called bioavailability is dose-corrected exposure relative to a reference, in per cent. Read a low bioavailability as little systemic uptake. As a reminder, the half-life is the time in which the quantity being followed falls by half. A word on the Cmax: it is the maximum level reached in the sampled fluid or tissue. `CC(=O)Nc1nc(C(CCN2CCC(c3ccccc3)CC2)C(=O)NCc2cc(C(F)(F)F)cc(C(F)(F)F)c2)cs1` (configuration not stated): the inhibition in data set [4] is 56%; in data set [5], 66%; in [8] it was 27%; in data set [12], 7%; in data set [20], 86%; in data set [21], 44%. Besides, the Tmax in data set [6] stood at 0.5 h; in data set [18] it was 2.2 h. The clearance in [7] was found to be 52.5 mL/min/kg; in data set [15], 21.6 mL/min/kg. For the same molecule, the bioavailability stood at 17% in data set [9] and 1.6% in data set [16]. Besides, the half-life in data set [10] is 2.28 h; in data set [17], 1.4 h. Moreover, the peak concentration (Cmax) in data set [11] was found to be 18 nM; in data set [19] it was 64 nM. In addition, the IC50 in [2] came to 5.2 nM. The Vd stood at 5.3 L/kg in data set [13] and 4 L/kg in data set [14].

With `CNC(=O)Nc1nc([C@@H](CCN2CCC(c3ccccc3)CC2)C(=O)NCc2cc(C(F)(F)F)cc(C(F)(F)F)c2)cs1`, the IC50 in data set [2] was 30 nM. In other words, the double-digit nanomolar range.

In data set [2], `CC(C)C(=O)Nc1nc(C(CCN2CCC(c3ccccc3)CC2)C(=O)NCc2cc(C(F)(F)F)cc(C(F)(F)F)c2)cs1` (configuration not stated) had an IC50 of 7.4 nM.

`CN(C)C(=O)Nc1nc(C(CCN2CCC(c3ccccc3)CC2)C(=O)NCc2cc(C(F)(F)F)cc(C(F)(F)F)c2)cs1` (configuration not stated): in data set [2], the IC50 was 2.3 nM. Against the preceding molecule, the IC50 is about 3.2-fold lower.

For the molecule `C[C@H]1CN(CCC(C(=O)NCc2cc(C(F)(F)F)cc(C(F)(F)F)c2)c2csc(NC(=O)c3ccccc3)n2)CC[C@]12C=Cc1ccccc12` (some centres not stated), the figures for the IC50 in data set [1] and in data set [2] were 952 nM and 17 nM, respectively.

`COC(=O)Nc1nc([C@@H](CCN2CCC(c3ccccc3)CC2)C(=O)NCc2cc(C(F)(F)F)cc(C(F)(F)F)c2)cs1` showed an inhibition in data set [3] of 85%.

In data set [2], `CC(=O)Nc1nc(C(CCN2CCN(c3ccc(F)cc3)CC2)C(=O)NCc2cc(C(F)(F)F)cc(C(F)(F)F)c2)cs1` (configuration not stated) displayed an IC50 of 32.7 nM.
